Laboratory results published in ChEMBL document CHEMBL1240483, “Novel N-phenyl dichloroacetamide derivatives as anticancer reagents: design, synthesis and biological evaluation” (Eur J Med Chem, 2010).

Experiments:
[1] = test system: A549; experiment: Anticancer activity against human A549 cells after 72 hrs by MTT assay; type: functional, cell-based; settings: A549, 72 h
Outline: (§1)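 Cells seeded at 3000/well and grown 24 h: A549 in F12-K, BGC-823, KB and BEL-7402 in RPMI 1640, all with 10% FBS at 37 °C in 5% CO2. Drug added at 10 concentrations from 4×10^-4 to 1×10^-7 M and incubated 72 h. MTT added for 4 h at 37 °C, then SDS/isobutanol/HCl lysis overnight. A570 read. IC50 from three independent tests.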

[2] = test system: KB; experiment: Anticancer activity against human KB cells after 72 hrs by MTT assay; type: functional, cell-based; outline: as §1
[3] = test system: Bel-7402; experiment: Anticancer activity against human Bel7402 cells after 72 hrs by MTT assay; type: functional, cell-based; settings: Bel-7402, 72 h; outline: as §1
[4] = Toxicity in intragastrically administered Kunming mouse after 14 days; type: organism-based; settings: in vivo, po
[5] = test system: BGC-823; experiment: Anticancer activity against human BGC823 cells after 72 hrs by MTT assay; type: functional, cell-based; settings: BGC-823, 72 h; outline: as §1
[6] = test system: A549; experiment: Induction of apoptosis in human A549 cells assessed as late apoptotic cells at 10 uM after 24 hrs by annexin-V/propidium iodide based FACS analysis; type: functional
Outline: (§2)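 A549 cells grown in F12-K with 10% FBS at 37 °C under 5% CO2. Exposed for 24 or 48 h to 0, 10, 15 or 30 μM, then trypsinized, pelleted and stained with Annexin V-FITC/PI for flow cytometry. Late apoptotic cells taken as the Q2 quadrant.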

[7] = test system: A549; experiment: Induction of apoptosis in human A549 cells assessed as early apoptotic cells at 15 uM after 24 hrs by annexin-V/propidium iodide based FACS analysis; type: functional
Outline: (§3)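 A549 cells (F12-K, 10% FBS, 37 °C, 5% CO2) treated at 0, 10, 15 or 30 μM for 24 or 48 h, then trypsinized and resuspended in PBS. Stained with Annexin V-FITC/PI kit and analysed by flow cytometry. Early apoptotic cells counted in the Q4 quadrant.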

[8] = test system: A549; experiment: Induction of apoptosis in human A549 cells assessed as early apoptotic cells at 30 uM after 48 hrs by annexin-V/propidium iodide based FACS analysis; type: functional; outline: as §3
[9] = test system: A549; experiment: Induction of apoptosis in human A549 cells assessed as early apoptotic cells at 10 uM after 48 hrs by annexin-V/propidium iodide based FACS analysis; type: functional; outline: as §3
[10] = test system: A549; experiment: Induction of apoptosis in human A549 cells assessed as early apoptotic cells at 15 uM after 48 hrs by annexin-V/propidium iodide based FACS analysis; type: functional; outline: as §3
[11] = test system: A549; experiment: Induction of apoptosis in human A549 cells assessed as early apoptotic cells at 10 uM after 24 hrs by annexin-V/propidium iodide based FACS analysis; type: functional; outline: as §3
[12] = test system: A549; experiment: Induction of apoptosis in human A549 cells assessed as late apoptotic cells at 30 uM after 48 hrs by annexin-V/propidium iodide based FACS analysis; type: functional; outline: as §2
[13] = test system: A549; experiment: Induction of apoptosis in human A549 cells assessed as late apoptotic cells at 30 uM after 24 hrs by annexin-V/propidium iodide based FACS analysis; type: functional; outline: as §2
[14] = test system: A549; experiment: Induction of apoptosis in human A549 cells assessed as late apoptotic cells at 15 uM after 24 hrs by annexin-V/propidium iodide based FACS analysis; type: functional; outline: as §2
[15] = test system: A549; experiment: Induction of apoptosis in human A549 cells assessed as early apoptotic cells at 30 uM after 24 hrs by annexin-V/propidium iodide based FACS analysis; type: functional; outline: as §3
[16] = test system: A549; experiment: Induction of apoptosis in human A549 cells assessed as late apoptotic cells at 15 uM after 48 hrs by annexin-V/propidium iodide based FACS analysis; type: functional; outline: as §2
[17] = test system: A549; experiment: Induction of apoptosis in human A549 cells assessed as late apoptotic cells at 10 uM after 48 hrs by annexin-V/propidium iodide based FACS analysis; type: functional; outline: as §2

SMILES	IC50 [1] [µM]	IC50 [2] [µM]	IC50 [3] [µM]	IC50 [5] [µM]	also measured
O=C(Nc1ccccc1)C(Cl)Cl	130				
O=C(Nc1ccccc1F)C(Cl)Cl	87.5				
O=C(Nc1ccccc1Br)C(Cl)Cl	37	67.9	38.2		
O=C(Nc1ccccc1[N+](=O)[O-])C(Cl)Cl	198	253	194		
O=C(Nc1ccccc1NC(=O)C(Cl)Cl)C(Cl)Cl	131				
Cc1cccc(NC(=O)C(Cl)Cl)c1	41.1				
O=C(Nc1cccc(Cl)c1)C(Cl)Cl	14.8		44.5		LD50 at 336 h [4]: 4550 mg/kg
O=C(Nc1cccc(Br)c1)C(Cl)Cl	7.8	8.18	7.72	95.3	
O=C(Nc1cccc(I)c1)C(Cl)Cl	4.76	5.25	5.39	58.8	Activity [6]: 8.6%; Activity [7]: 9.2%; LD50 at 336 h [4]: 1120 mg/kg; Activity [8]: 10.6%; Activity [9]: 7.8%; Activity [10]: 8.7%; Activity [11]: 10.8%; Activity [12]: 35.6%; Activity [13]: 20.3%; Activity [14]: 19.3%; Activity [15]: 15.2%; Activity [16]: 22.6%; Activity [17]: 17.6%
N#Cc1cccc(NC(=O)C(Cl)Cl)c1	66.5	60.9	48.4		
C#Cc1cccc(NC(=O)C(Cl)Cl)c1	11.2	6.26	4.74	172	
O=C(Nc1cccc([N+](=O)[O-])c1)C(Cl)Cl	18	44.7	15.7	123	
COc1cccc(NC(=O)C(Cl)Cl)c1	25.8	57.7	54.8	179	
O=C(Nc1cccc(C(F)(F)F)c1)C(Cl)Cl	12.2	8.86	5.97	143	
O=C(Nc1cccc(OC(F)(F)F)c1)C(Cl)Cl	15.1	7.41	10.3	142	
O=C(Nc1cccc(SC(F)(F)F)c1)C(Cl)Cl	14.1	4.84	6.54	123	
O=C(Nc1cccc(S(=O)(=O)C(F)(F)F)c1)C(Cl)Cl	6.53	20.6	9.01	64	

SMILES	IC50 [1] [µM]	IC50 [2] [µM]	IC50 [3] [µM]	IC50 [5] [µM]	also measured
Cc1ccc(NC(=O)C(Cl)Cl)cc1	48.9				
O=C(Nc1ccc(F)cc1)C(Cl)Cl	68.4				
O=C(Nc1ccc(Cl)cc1)C(Cl)Cl	20.4	60.8	49.6		
O=C(Nc1ccc(Br)cc1)C(Cl)Cl	13.7	21.7	9.77		
O=C(Nc1ccc(I)cc1)C(Cl)Cl	12.5	66.2	11.9	222	
O=C(Nc1ccc([N+](=O)[O-])cc1)C(Cl)Cl	34.4	60.6	29.5	190	
COc1ccc(NC(=O)C(Cl)Cl)cc1	80.9	278	192		
O=C(Nc1ccc(SC(F)(F)F)cc1)C(Cl)Cl	10.6	2.08	3.61	203	
O=C(Nc1ccc(S(=O)(=O)C(F)(F)F)cc1)C(Cl)Cl	8.5	9.71	72.8	146	
O=C(Nc1cccc(Cl)c1Cl)C(Cl)Cl		217	180		
O=C(Nc1ccc(Cl)c(Cl)c1)C(Cl)Cl	5.09	7.05	7.37	177	
O=C(Nc1cc(Cl)cc(Cl)c1)C(Cl)Cl	4.4	4.53	4.65	60.1	
O=C(Nc1cc(Cl)ccc1Cl)C(Cl)Cl	12.4	11.5	18.2		
O=C(Nc1cccc(S(=O)(=O)c2cccc(NC(=O)C(Cl)Cl)c2)c1)C(Cl)Cl	5.89	24	15.9	198	
O=C(Nc1ccccc1Cl)C(Cl)Cl	50.1				
O=C([O-])C(Cl)Cl.[Na+] [SODIUM DICHLOROACETATE]	1010	1420	860	1050	
